From ChEMBL document CHEMBL2311304, “Design, synthesis and in vitro and in vivo antitumor activities of novel bivalent β-carbolines” (Eur J Med Chem, 2013) come the findings set out here.

What is called IC50 is the concentration at which inhibition is half-maximal.

In the first assay the test system is SK-OV-3. The experiment in a line: Cytotoxicity against human ovary adenocarcinoma SKOV3 cells assessed as reduction in optical density by MTT assay. The class given is functional, cell-based. Conditions: SK-OV-3, Female gonad. The essentials:
(§1)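 Cells were cultured in RPMI-1640 with 10% (v/v) fetal calf serum, 100 µg ml-1 penicillin and 100 µg ml-1 streptomycin at 37 °C in humidified 5% CO2. Compounds were dissolved in DMSO, with final DMSO at 2% (v/v) or lower. MTT staining was used, with three replicate wells per point. IC50 is the concentration giving a 50% drop in optical density versus untreated cells.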
A general note: Formazan colour is commonly taken as a measure of viable cells.
Turning to `c1ccc2c(c1)c1ccnc(-c3ccsc3)c1n2CCCCCCn1c2ccccc2c2ccnc(-c3ccsc3)c21`, the IC50 is above 200 µM.

In the case of `CCOC(=O)c1cc2c3ccccc3n(CCCCCCn3c4ccccc4c4cc(C(=O)OCC)nc(C)c43)c2c(C)n1`, the IC50 is above 200 µM.

Regarding `Cc1nccc2c3ccccc3n(CCCCCCCCCCn3c4ccccc4c4ccnc(C)c43)c12`, the IC50 was 8.5 µM.

In the case of `COc1ccc2c3ccnc(C)c3n(CCCCCCCn3c4cc(OC)ccc4c4ccnc(C)c43)c2c1`, the concentration for half-maximal inhibition (IC50) came to 10.2 µM.

Turning to `COc1ccc2c3ccnc(C)c3n(CCCCCCCCn3c4cc(OC)ccc4c4ccnc(C)c43)c2c1`, the IC50 came out at 7.1 µM.

In the case of `Cc1nccc2c3ccccc3n(CCCCCCCCn3c4ccccc4c4ccnc(C)c43)c12`, the IC50 is above 200 µM.

For `COc1cc(-c2nccc3c4ccccc4n(CCCCCCCn4c5ccccc5c5ccnc(-c6cc(OC)c(OC)c(OC)c6)c54)c23)cc(OC)c1OC`, the IC50 is above 200 µM.

For the molecule `CCCCOc1ccc2c3ccnc(C)c3n(CCCCCCn3c4cc(OCCCC)ccc4c4ccnc(C)c43)c2c1`, the IC50 is above 200 µM.

`c1cncc(-c2nccc3c4ccccc4n(CCCCn4c5ccccc5c5ccnc(-c6cccnc6)c54)c23)c1`: the IC50 was found to be 36.8 µM.

For the molecule `Cc1nccc2c3cc(Br)ccc3n(CCCCCn3c4ccc(Br)cc4c4ccnc(C)c43)c12`, the IC50 was above 200 µM.

`Brc1ccc2c(c1)c1ccncc1n2CCCCn1c2ccc(Br)cc2c2ccncc21`: the IC50 turned out to be 8.9 µM.

Take `CCOC(=O)c1cc2c3ccccc3n(CCCCCCn3c4ccccc4c4cc(C(=O)OCC)nc(-c5cccnc5)c43)c2c(-c2cccnc2)n1`: the IC50 turned out to be 68.3 µM.

As to `Cc1nccc2c3ccc(OC(C)C)cc3n(CCCCCCCCCn3c4cc(OC(C)C)ccc4c4ccnc(C)c43)c12`, the IC50 was found to be 101 µM.

The next assay has as its system KB. The experiment in a line: Cytotoxicity against human epidermoid carcinoma of the nasopharynx KB cells assessed as reduction in optical density by MTT assay.
Details: not given
The class given is functional, cell-based. The essentials: as §1
On to `c1ccc2c(c1)c1ccnc(-c3ccsc3)c1n2CCCCCCn1c2ccccc2c2ccnc(-c3ccsc3)c21`, for which the IC50 was above 200 µM.

In the case of `CCOC(=O)c1cc2c3ccccc3n(CCCCCCn3c4ccccc4c4cc(C(=O)OCC)nc(C)c43)c2c(C)n1`, the IC50 is above 200 µM.

On to `Cc1nccc2c3ccccc3n(CCCCCCCCCCn3c4ccccc4c4ccnc(C)c43)c12`, for which the 50% inhibitory concentration (IC50) was above 200 µM.

As for `COc1ccc2c3ccnc(C)c3n(CCCCCCCn3c4cc(OC)ccc4c4ccnc(C)c43)c2c1`, the IC50 is 38.6 µM.

On to `COc1ccc2c3ccnc(C)c3n(CCCCCCCCn3c4cc(OC)ccc4c4ccnc(C)c43)c2c1`, for which the IC50 was 2.8 µM.

For the molecule `Cc1nccc2c3ccccc3n(CCCCCCCCn3c4ccccc4c4ccnc(C)c43)c12`, the IC50 was above 200 µM.

Turning to `COc1cc(-c2nccc3c4ccccc4n(CCCCCCCn4c5ccccc5c5ccnc(-c6cc(OC)c(OC)c(OC)c6)c54)c23)cc(OC)c1OC`, the IC50 amounted to 7.6 µM.

As to `CCCCOc1ccc2c3ccnc(C)c3n(CCCCCCn3c4cc(OCCCC)ccc4c4ccnc(C)c43)c2c1`, the concentration for half-maximal inhibition (IC50) was above 200 µM.

Consider `c1cncc(-c2nccc3c4ccccc4n(CCCCn4c5ccccc5c5ccnc(-c6cccnc6)c54)c23)c1`, for which the IC50 is above 200 µM.

For `Cc1nccc2c3cc(Br)ccc3n(CCCCCn3c4ccc(Br)cc4c4ccnc(C)c43)c12`, the IC50 is above 200 µM.

Regarding `Brc1ccc2c(c1)c1ccncc1n2CCCCn1c2ccc(Br)cc2c2ccncc21`, the IC50 was above 200 µM.

With `CCOC(=O)c1cc2c3ccccc3n(CCCCCCn3c4ccccc4c4cc(C(=O)OCC)nc(-c5cccnc5)c43)c2c(-c2cccnc2)n1`, the IC50 was above 200 µM.

Take `Cc1nccc2c3ccc(OC(C)C)cc3n(CCCCCCCCCn3c4cc(OC(C)C)ccc4c4ccnc(C)c43)c12`: the IC50 was determined as 112 µM.

Another assay has as its system 769-P. The assay is described as follows: Cytotoxicity against human renal carcinoma 769-P cells assessed as reduction in optical density by MTT assay. The class given is functional, cell-based.
Details: not given
The essentials:
as §1
With `c1ccc2c(c1)c1ccnc(-c3ccsc3)c1n2CCCCCCn1c2ccccc2c2ccnc(-c3ccsc3)c21`, the IC50 is above 200 µM.

For `CCOC(=O)c1cc2c3ccccc3n(CCCCCCn3c4ccccc4c4cc(C(=O)OCC)nc(C)c43)c2c(C)n1`, the IC50 was above 200 µM.

`Cc1nccc2c3ccccc3n(CCCCCCCCCCn3c4ccccc4c4ccnc(C)c43)c12`: the IC50 came to 16.2 µM.

Take `COc1ccc2c3ccnc(C)c3n(CCCCCCCn3c4cc(OC)ccc4c4ccnc(C)c43)c2c1`: the IC50 turned out to be 114 µM.

For the molecule `COc1ccc2c3ccnc(C)c3n(CCCCCCCCn3c4cc(OC)ccc4c4ccnc(C)c43)c2c1`, the 50% inhibitory concentration (IC50) was determined as 65.6 µM.

Take `Cc1nccc2c3ccccc3n(CCCCCCCCn3c4ccccc4c4ccnc(C)c43)c12`: the IC50 was above 200 µM.

In the case of `COc1cc(-c2nccc3c4ccccc4n(CCCCCCCn4c5ccccc5c5ccnc(-c6cc(OC)c(OC)c(OC)c6)c54)c23)cc(OC)c1OC`, the IC50 is 3.3 µM.

With `CCCCOc1ccc2c3ccnc(C)c3n(CCCCCCn3c4cc(OCCCC)ccc4c4ccnc(C)c43)c2c1`, the IC50 came out at 56 µM.

With `c1cncc(-c2nccc3c4ccccc4n(CCCCn4c5ccccc5c5ccnc(-c6cccnc6)c54)c23)c1`, the IC50 was above 200 µM.

With `Cc1nccc2c3cc(Br)ccc3n(CCCCCn3c4ccc(Br)cc4c4ccnc(C)c43)c12`, the IC50 is 4.3 µM.

`Brc1ccc2c(c1)c1ccncc1n2CCCCn1c2ccc(Br)cc2c2ccncc21`: the IC50 is 3.1 µM.

Turning to `CCOC(=O)c1cc2c3ccccc3n(CCCCCCn3c4ccccc4c4cc(C(=O)OCC)nc(-c5cccnc5)c43)c2c(-c2cccnc2)n1`, the IC50 is above 200 µM.

As to `Cc1nccc2c3ccc(OC(C)C)cc3n(CCCCCCCCCn3c4cc(OC(C)C)ccc4c4ccnc(C)c43)c12`, the IC50 came to 40 µM.

The next assay concerns A-375. The assay is described as follows: Cytotoxicity against human malignant melanoma A375 cells assessed as reduction in optical density by MTT assay.
Details: not given
The class given is functional, cell-based. The procedure, abridged:
as §1
As to `c1ccc2c(c1)c1ccnc(-c3ccsc3)c1n2CCCCCCn1c2ccccc2c2ccnc(-c3ccsc3)c21`, the IC50 is above 200 µM.

`CCOC(=O)c1cc2c3ccccc3n(CCCCCCn3c4ccccc4c4cc(C(=O)OCC)nc(C)c43)c2c(C)n1`: the IC50 is above 200 µM.

Consider `Cc1nccc2c3ccccc3n(CCCCCCCCCCn3c4ccccc4c4ccnc(C)c43)c12`, for which the IC50 was above 200 µM.

In the case of `COc1ccc2c3ccnc(C)c3n(CCCCCCCn3c4cc(OC)ccc4c4ccnc(C)c43)c2c1`, the IC50 was 113 µM.

On to `COc1ccc2c3ccnc(C)c3n(CCCCCCCCn3c4cc(OC)ccc4c4ccnc(C)c43)c2c1`, for which the IC50 stood at 6.2 µM.

In the case of `Cc1nccc2c3ccccc3n(CCCCCCCCn3c4ccccc4c4ccnc(C)c43)c12`, the IC50 is above 200 µM.

Turning to `COc1cc(-c2nccc3c4ccccc4n(CCCCCCCn4c5ccccc5c5ccnc(-c6cc(OC)c(OC)c(OC)c6)c54)c23)cc(OC)c1OC`, the IC50 was 4 µM.

Regarding `CCCCOc1ccc2c3ccnc(C)c3n(CCCCCCn3c4cc(OCCCC)ccc4c4ccnc(C)c43)c2c1`, the IC50 is above 200 µM.

With `c1cncc(-c2nccc3c4ccccc4n(CCCCn4c5ccccc5c5ccnc(-c6cccnc6)c54)c23)c1`, the IC50 was 85.3 µM.

Regarding `Cc1nccc2c3cc(Br)ccc3n(CCCCCn3c4ccc(Br)cc4c4ccnc(C)c43)c12`, the IC50 was above 200 µM.

`Brc1ccc2c(c1)c1ccncc1n2CCCCn1c2ccc(Br)cc2c2ccncc21`: the IC50 was above 200 µM.

For the molecule `CCOC(=O)c1cc2c3ccccc3n(CCCCCCn3c4ccccc4c4cc(C(=O)OCC)nc(-c5cccnc5)c43)c2c(-c2cccnc2)n1`, the IC50 is above 200 µM.

Take `Cc1nccc2c3ccc(OC(C)C)cc3n(CCCCCCCCCn3c4cc(OC(C)C)ccc4c4ccnc(C)c43)c12`: the IC50 came to 43.3 µM.

The next assay deals with BGC-823. The experiment in a line: Cytotoxicity against human gastric carcinoma BGC823 cells assessed as reduction in optical density by MTT assay. In kind it is functional, cell-based.
Details: not given
The procedure, abridged: as §1
On to `c1ccc2c(c1)c1ccnc(-c3ccsc3)c1n2CCCCCCn1c2ccccc2c2ccnc(-c3ccsc3)c21`, for which the IC50 was above 200 µM.

For `CCOC(=O)c1cc2c3ccccc3n(CCCCCCn3c4ccccc4c4cc(C(=O)OCC)nc(C)c43)c2c(C)n1`, the IC50 is above 200 µM.

Consider `Cc1nccc2c3ccccc3n(CCCCCCCCCCn3c4ccccc4c4ccnc(C)c43)c12`, for which the IC50 was above 200 µM.

`COc1ccc2c3ccnc(C)c3n(CCCCCCCn3c4cc(OC)ccc4c4ccnc(C)c43)c2c1`: the IC50 worked out at 104 µM.

On to `COc1ccc2c3ccnc(C)c3n(CCCCCCCCn3c4cc(OC)ccc4c4ccnc(C)c43)c2c1`, for which the IC50 was 75.7 µM.

Consider `Cc1nccc2c3ccccc3n(CCCCCCCCn3c4ccccc4c4ccnc(C)c43)c12`, for which the IC50 is above 200 µM.

On to `COc1cc(-c2nccc3c4ccccc4n(CCCCCCCn4c5ccccc5c5ccnc(-c6cc(OC)c(OC)c(OC)c6)c54)c23)cc(OC)c1OC`, for which the IC50 is above 200 µM.

Take `CCCCOc1ccc2c3ccnc(C)c3n(CCCCCCn3c4cc(OCCCC)ccc4c4ccnc(C)c43)c2c1`: the IC50 is above 200 µM.

For the molecule `c1cncc(-c2nccc3c4ccccc4n(CCCCn4c5ccccc5c5ccnc(-c6cccnc6)c54)c23)c1`, the concentration for half-maximal inhibition (IC50) was above 200 µM.

`Cc1nccc2c3cc(Br)ccc3n(CCCCCn3c4ccc(Br)cc4c4ccnc(C)c43)c12`: the IC50 was above 200 µM.

As for `Brc1ccc2c(c1)c1ccncc1n2CCCCn1c2ccc(Br)cc2c2ccncc21`, the IC50 is above 200 µM.

`CCOC(=O)c1cc2c3ccccc3n(CCCCCCn3c4ccccc4c4cc(C(=O)OCC)nc(-c5cccnc5)c43)c2c(-c2cccnc2)n1`: the half-maximal inhibitory concentration (IC50) is above 200 µM.

Regarding `Cc1nccc2c3ccc(OC(C)C)cc3n(CCCCCCCCCn3c4cc(OC(C)C)ccc4c4ccnc(C)c43)c12`, the IC50 is above 200 µM.
